Assay results: ChEMBL document CHEMBL1145212, “Fluorinated diaryl sulfides as serotonin transporter ligands: synthesis, structure-activity relationship study, and in vivo evaluation of fluorine-18-labeled compounds as PET imaging agents” (J Med Chem, 2005)

How the values were obtained:
Rattus norvegicus [1] = assay: Biodistribution of [18F]AFM in rat thalamus at 10 min postinjection in vivo; assay type: ADME, organism-based
Rattus norvegicus [2] = assay: Biodistribution of [18F]AFM in rat frontal cortex at 10 min postinjection in vivo; assay type: ADME, organism-based
Outline: (§1)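 Male Sprague-Dawley rats, three per group, received ~20 µCi of the F-18 radioligand in saline by tail-vein injection. Rats were anesthetized with CO2 and decapitated at 10, 30, 60, 90 or 120 min. Blood and brain regions were weighed and gamma-counted. %ID/g was decay- and tail-residual-corrected against F-18 standards made from the injectate and reported as mean ± SD.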

Rattus norvegicus [3] = assay: Biodistribution of [18F]AFM in rat hippocampus at 30 min postinjection in vivo; assay type: ADME, organism-based; settings: 0.5 h; outline: as §1
Rattus norvegicus [4] = assay: Biodistribution of [18F]AFM in rat blood at 90 min postinjection in vivo; assay type: ADME, organism-based; settings: 1.5 h; outline: as §1
Rattus norvegicus [5] = organism: Rattus norvegicus; assay: Specific binding of [18F]AFA in hypothalamus of rat pretreated with compound 7d; n=3; assay type: functional
Rattus norvegicus [6] = assay: Biodistribution of [18F]AFM in rat blood at 10 min postinjection in vivo; assay type: ADME, organism-based; outline: as §1
Rattus norvegicus [7] = assay: Biodistribution of [18F]AFM in rat hippocampus at 10 min postinjection in vivo; assay type: ADME, organism-based; outline: as §1
Rattus norvegicus [8] = assay: Biodistribution of [18F]AFM in rat hypothalamus at 30 min postinjection in vivo; assay type: ADME, organism-based; settings: 0.5 h
Outline: (§2)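 Male Sprague-Dawley rats, three per group, given about 20 µCi of F-18 radioligand in saline by tail vein. Sacrificed by decapitation after CO₂ anaesthesia at 10, 30, 60, 90 or 120 min. Brain regions and blood removed, weighed and gamma-counted. %ID was decay-corrected and corrected for residual tail activity against F-18 standards, then converted to %ID/g; mean ± SD.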

Rattus norvegicus [9] = assay: Biodistribution of [18F]AFM in rat thalamus at 90 min postinjection in vivo; assay type: ADME, organism-based; settings: 1.5 h
Rattus norvegicus [10] = assay: Biodistribution of [18F]AFM in rat thalamus at 120 min postinjection in vivo; assay type: ADME, organism-based; settings: 2 h
Rattus norvegicus [11] = organism: Rattus norvegicus; assay: Specific binding of [18F]AFA in frontal cortex of rat pretreated with compound 7d; n=3; assay type: functional
Rattus norvegicus [12] = assay: Biodistribution of [18F]AFM in rat hippocampus at 120 min postinjection in vivo; assay type: ADME, organism-based; settings: 2 h; outline: as §1
Rattus norvegicus [13] = assay: Biodistribution of [18F]AFM in rat striatum at 10 min postinjection in vivo; assay type: ADME, organism-based; outline: as §2
Rattus norvegicus [14] = assay: Biodistribution of [18F]AFM in rat striatum at 90 min postinjection in vivo; assay type: ADME, organism-based; settings: 1.5 h
Outline: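 Male Sprague-Dawley rats (three per group) received ~20 µCi of the F-18-labeled ligand in saline by tail vein. They were anesthetized with CO₂ and decapitated at 10, 30, 60, 90 and 120 min. Striatum and other regions were weighed and gamma-counted. Values are decay- and tail-corrected %ID/g against standards made from the injection solution, reported as mean ± SD.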

Rattus norvegicus [15] = organism: Rattus norvegicus; assay: Specific binding of [18F]-AFA in hippocampus of rat pretreated with compound 7d; n=3; assay type: functional
Rattus norvegicus [16] = organism: Rattus norvegicus; assay: Specific binding of [18F]AFA in thalamus of rat pretreated with compound 7d; n=3; assay type: functional
Rattus norvegicus [17] = assay: Biodistribution of [18F]AFM in rat cerebellum at 120 min postinjection in vivo; assay type: ADME, organism-based; settings: 2 h; outline: as §1
Rattus norvegicus [18] = assay: Biodistribution of [18F]AFM in rat blood at 120 min postinjection in vivo; assay type: ADME, organism-based; settings: 2 h; outline: as §1
Rattus norvegicus [19] = assay: Biodistribution of [18F]-AFM in rat thalamus at 30 min postinjection in vivo; assay type: ADME, organism-based; settings: 0.5 h
Outline: (§3)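 Male Sprague-Dawley rats, three per time point, received the F-18 radioligand in saline (~20 µCi per rat at injection) by tail vein. Under CO2 anesthesia they were decapitated at 10, 30, 60, 90 or 120 min. Blood and dissected brain regions were weighed and gamma counted. Activity was decay-corrected, and injected dose was corrected for tail residual activity. Uptake was expressed as %ID/g versus injectate standards, mean ± SD.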

Rattus norvegicus [20] = assay: Biodistribution of [18F]AFM in rat hippocampus at 90 min postinjection in vivo; assay type: ADME, organism-based; settings: 1.5 h; outline: as §2
Rattus norvegicus [21] = assay: Biodistribution of [18F]AFM in rat cerebellum at 60 min postinjection in vivo; assay type: ADME, organism-based; settings: 1 h; outline: as §1
Rattus norvegicus [22] = assay: Biodistribution of [18F]AFM in rat frontal cortex at 120 min postinjection in vivo; assay type: ADME, organism-based; settings: 2 h; outline: as §1
Rattus norvegicus [23] = assay: Biodistribution of [18F]AFM in rat frontal cortex at 90 min postinjection in vivo; assay type: ADME, organism-based; settings: 1.5 h; outline: as §1
Rattus norvegicus [24] = assay: Biodistribution of [18F]AFM in rat hypothalamus at 10 min postinjection in vivo; assay type: ADME, organism-based; outline: as §2
Rattus norvegicus [25] = assay: Biodistribution of [18F]AFM in rat hypothalamus at 90 min postinjection in vivo; assay type: ADME, organism-based; settings: 1.5 h; outline: as §2
Rattus norvegicus [26] = assay: Biodistribution of [18F]AFM in rat cerebellum at 30 min postinjection in vivo; assay type: ADME, organism-based; settings: 0.5 h; outline: as §1
Rattus norvegicus [27] = assay: Biodistribution of [18F]-AFM in rat hippocampus at 60 min postinjection in vivo; assay type: ADME, organism-based; settings: 1 h; outline: as §3
Rattus norvegicus [28] = assay: Biodistribution of [18F]AFM in rat hypothalamus at 60 min postinjection in vivo; assay type: ADME, organism-based; settings: 1 h; outline: as §2
Rattus norvegicus [29] = assay: Biodistribution of [18F]AFM in rat cerebellum at 90 min postinjection in vivo; assay type: ADME, organism-based; settings: 1.5 h; outline: as §1
Rattus norvegicus [30] = assay: Biodistribution of [18F]AFM in rat frontal cortex at 60 min postinjection in vivo; assay type: ADME, organism-based; settings: 1 h; outline: as §1
Rattus norvegicus [31] = assay: Biodistribution of [18F]AFM in rat frontal cortex at 30 min postinjection in vivo; assay type: ADME, organism-based; settings: 0.5 h; outline: as §1
Rattus norvegicus [32] = assay: Biodistribution of [18F]AFM in rat thalamus at 60 min postinjection in vivo; assay type: ADME, organism-based; settings: 1 h
Rattus norvegicus [33] = assay: Biodistribution of [18F]-AFM in rat striatum at 120 min postinjection in vivo; assay type: ADME, organism-based; settings: 2 h; outline: as §3
Rattus norvegicus [34] = assay: Biodistribution of [18F]-AFM in rat striatum at 30 min postinjection in vivo; assay type: ADME, organism-based; settings: 0.5 h; outline: as §3
Rattus norvegicus [35] = assay: Biodistribution of [18F]-AFM in rat striatum 60 min postinjection in vivo; assay type: ADME, organism-based; settings: 1 h; outline: as §3
Rattus norvegicus [36] = organism: Rattus norvegicus; assay: Specific binding of [18F]AFA in striatum of rat pretreated with compound 7d; n=3; assay type: functional
Rattus norvegicus [37] = assay: Biodistribution of [18F]AFM in rat blood at 30 min postinjection in vivo; assay type: ADME, organism-based; settings: 0.5 h; outline: as §1
Rattus norvegicus [38] = assay: Biodistribution of [18F]AFM in rat blood at 60 min postinjection in vivo; assay type: ADME, organism-based; settings: 1 h; outline: as §1
Rattus norvegicus [39] = assay: Biodistribution of [18F]-AFM in rat cerebellum at 10 min postinjection in vivo; assay type: ADME, organism-based; outline: as §3
Rattus norvegicus [40] = assay: Biodistribution of [18F]AFM in rat hypothalamus at 120 min postinjection in vivo; assay type: ADME, organism-based; settings: 2 h; outline: as §2

## CN(C)Cc1ccccc1Sc1ccc(C[18F])cc1N
Rattus norvegicus [1]
  Biodistribution: 0.72 %ID/g
Rattus norvegicus [2]
  Biodistribution: 0.82 %ID/g
Rattus norvegicus [3]
  Biodistribution: 0.64 %ID/g
Rattus norvegicus [4]
  Biodistribution: 0.08 %ID/g
Rattus norvegicus [5]
  Specific binding: 0.84
Rattus norvegicus [6]
  Biodistribution: 0.37 %ID/g
Rattus norvegicus [7]
  Biodistribution: 0.51 %ID/g
Rattus norvegicus [8]
  Biodistribution: 0.82 %ID/g
Rattus norvegicus [9]
  Biodistribution: 0.5 %ID/g
Rattus norvegicus [10]
  Biodistribution: 0.56 %ID/g
Rattus norvegicus [11]
  Specific binding: 0.31 %ID/g
Rattus norvegicus [12]
  Biodistribution: 0.28 %ID/g
Rattus norvegicus [13]
  Biodistribution: 0.69 %ID/g
Rattus norvegicus [14]
  Biodistribution: 0.45 %ID/g
Rattus norvegicus [15]
  Specific binding: 0.45 %ID/g
Rattus norvegicus [16]
  Specific binding: 0.85 %ID/g
Rattus norvegicus [17]
  Biodistribution: 0.07 %ID/g
Rattus norvegicus [18]
  Biodistribution: 0.04 %ID/g
Rattus norvegicus [19]
  Biodistribution: 0.88 %ID/g
Rattus norvegicus [20]
  Biodistribution: 0.36 %ID/g
Rattus norvegicus [21]
  Biodistribution: 0.13 %ID/g
Rattus norvegicus [22]
  Biodistribution: 0.38 %ID/g
Rattus norvegicus [23]
  Biodistribution: 0.52 %ID/g
Rattus norvegicus [24]
  Biodistribution: 0.7 %ID/g
Rattus norvegicus [25]
  Biodistribution: 0.58 %ID/g
Rattus norvegicus [26]
  Biodistribution: 0.23 %ID/g
Rattus norvegicus [27]
  Biodistribution: 0.45 %ID/g
Rattus norvegicus [28]
  Biodistribution: 0.71 %ID/g
Rattus norvegicus [29]
  Biodistribution: 0.08 %ID/g
Rattus norvegicus [30]
  Biodistribution: 0.71 %ID/g
Rattus norvegicus [31]
  Biodistribution: 0.99 %ID/g
Rattus norvegicus [32]
  Biodistribution: 0.67 %ID/g
Rattus norvegicus [33]
  Biodistribution: 0.42 %ID/g
Rattus norvegicus [34]
  Biodistribution: 0.83 %ID/g
Rattus norvegicus [35]
  Biodistribution: 0.57 %ID/g
Rattus norvegicus [36]
  Specific binding: 0.53
Rattus norvegicus [37]
  Biodistribution: 0.18 %ID/g
Rattus norvegicus [38]
  Biodistribution: 0.1 %ID/g
Rattus norvegicus [39]
  Biodistribution: 0.33 %ID/g
Rattus norvegicus [40]
  Biodistribution: 0.55 %ID/g
